This is an account of results in ChEMBL document CHEMBL1287707, “Virtual screening against nuclear factor κB (NF-κB) of a focus library: Identification of bioactive furocoumarin derivatives inhibiting NF-κB dependent biological functions involved in cystic fibrosis” (Bioorg Med Chem, 2010).

SMILES strings stand for the structures. The source made the active and inactive calls. The calls are words filed in the database; no cut-off is given here.

The first experiment has as its target T1, Nuclear factor NF-kappa-B p105 subunit (Homo sapiens, UniProt P19838).
T1 sequence (P19838 whole entry): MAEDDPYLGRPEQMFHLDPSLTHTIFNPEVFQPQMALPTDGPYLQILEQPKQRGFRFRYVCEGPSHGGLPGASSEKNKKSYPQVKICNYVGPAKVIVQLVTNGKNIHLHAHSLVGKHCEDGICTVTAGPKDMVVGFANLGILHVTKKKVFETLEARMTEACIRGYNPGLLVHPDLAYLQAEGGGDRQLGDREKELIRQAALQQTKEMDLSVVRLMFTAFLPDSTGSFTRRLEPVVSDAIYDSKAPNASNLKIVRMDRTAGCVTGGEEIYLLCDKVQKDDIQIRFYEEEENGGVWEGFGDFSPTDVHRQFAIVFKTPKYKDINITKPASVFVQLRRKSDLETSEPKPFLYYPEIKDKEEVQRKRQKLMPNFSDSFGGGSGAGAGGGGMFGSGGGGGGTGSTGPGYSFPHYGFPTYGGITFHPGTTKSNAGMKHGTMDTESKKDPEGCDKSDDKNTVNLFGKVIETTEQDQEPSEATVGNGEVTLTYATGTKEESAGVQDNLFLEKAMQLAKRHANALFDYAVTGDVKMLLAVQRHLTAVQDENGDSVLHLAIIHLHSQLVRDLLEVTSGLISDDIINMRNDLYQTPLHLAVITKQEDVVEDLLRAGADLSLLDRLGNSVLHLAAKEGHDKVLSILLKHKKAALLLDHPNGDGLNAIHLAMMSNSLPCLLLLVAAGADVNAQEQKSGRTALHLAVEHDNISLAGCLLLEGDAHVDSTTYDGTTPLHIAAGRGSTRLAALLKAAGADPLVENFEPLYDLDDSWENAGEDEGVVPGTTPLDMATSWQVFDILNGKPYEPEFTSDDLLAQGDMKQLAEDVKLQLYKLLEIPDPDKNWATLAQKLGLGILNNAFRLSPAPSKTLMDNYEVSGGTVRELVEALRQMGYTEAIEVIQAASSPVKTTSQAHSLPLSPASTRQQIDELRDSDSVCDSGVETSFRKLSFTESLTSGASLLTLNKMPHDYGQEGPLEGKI
The experiment can be described thus: Inhibition of NF-KB p50 subunit/DNA interaction after 20 mins by EMSA. In short, it runs like this:
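Recombinant human NF-κB p50 (10 ng) was preincubated 20 min at room temperature with varied compound concentrations in buffer TF with 5% glycerol and 1 mM DTT. 0.25 ng 32P-labelled double-stranded NF-κB site oligo was added for a further 20 min. Complexes were resolved on 6% PAGE in 0.25X TBE and detected by autoradiography. IC50 is the concentration giving 50% inhibition of binding.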
(In EMSA bound probe runs differently from free probe, usually more slowly.)
As usually defined, the IC50 is the point on the concentration scale where inhibition reaches its midpoint. Higher therefore signals weaker potency in that assay. Molecule `O=c1cc(-c2ccccc2)c2cc3c(-c4ccc5c(c4)OCO5)coc3cc2o1` came in with an IC50 of 20 µM.

The molecule `COCCNc1oc2c(c1-c1cc(OC)c(OC)c(OC)c1)c(=O)oc1c(C)cccc12` yielded an IC50 of 40 µM. This IC50 is about 2-fold higher than that of the molecule before.

As for `O=C(O)c1ccc(COc2cc(O)cc3oc(=O)c4c(c23)CCC4)cc1`, the IC50 turned out to be 5000 µM.

Consider `COc1ccc(C(=O)c2oc3ccc4c(C)cc(=O)oc4c3c2-c2ccccc2)cc1`, for which the IC50 came to 60 µM.

`O=c1ccc2ccc3occc3c2o1` [ANGELICIN] had an IC50 of 2500 µM.

Turning to `O=c1c(Br)cc2c(-c3ccccc3S(=O)(=O)O)c3cc(Br)c(O)c(O)c3oc-2c1O` [BROMOPYROGALLOL RED], the half-inhibitory concentration (IC50) came to 30 µM.

Consider `Cc1cc(=O)oc2cc(O)ccc12` [HYMECROMONE], for which the IC50 worked out at 200 µM.

With `O=C(O)/C=C/c1ccccc1O` [O-COUMARIC ACID], the IC50 is 50 µM. This IC50 lies about 4-fold lower than the previous one.

The molecule `O=c1ccc2cc3ccoc3cc2o1` [PSORALEN] registered an IC50 of 3000 µM.

The molecule `O=c1ccc2c(-c3ccccc3S(=O)(=O)O)c3ccc(O)c(O)c3oc-2c1O` [PYROGALLOL RED] returned an IC50 of 10 µM. Against the preceding molecule, the IC50 is about 300-fold lower.

The test system of another experiment is IB3-1. The experiment can be described thus: Antiinflammatory activity in Pseudomonas aeruginosa PAO1 infected human IB3-1 cells assessed as inhibition of IL8 gene expression at 10 uM after 4 hrs by RT-PCR analysis. It counts as functional, cell-based. Summed up:
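IB3-1 CF bronchial cells (ΔF508/W1282X) were grown in LHC-8 with 5% FBS, seeded at 200,000 cells/cm2, and serum-starved 18 h. Cells were then preincubated overnight with compound at 10 µM and infected with PAO1 at 30–100 CFU/cell for 4 h at 37 °C. Total RNA was reverse-transcribed and IL-8 mRNA quantified by RT-qPCR.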
As for `COCCNc1oc2c(c1-c1cc(OC)c(OC)c(OC)c1)c(=O)oc1c(C)cccc12`, the outcome was Active.

`COc1ccc(C(=O)c2oc3ccc4c(C)cc(=O)oc4c3c2-c2ccccc2)cc1`: the outcome was Active.
